Experimental data from different studies.
Each line is one published result; the experiments were not run side by side.

`COc1ccc2cc3n(c(=O)c2c1OC)CCc1cc2c(cc1-3)OCO2` gave a Cmax of 233 ng/mL (male Sprague-Dawley rat; blood; oral; 50 mg/kg).
`Cc1c(C(=O)O)ccc2c3n(nc12)[C@@H]1[C@H](C3)N(CC2CC2)[C@@]2(C(=O)Nc3cc(Cl)ccc32)[C@H]1c1cccc(Cl)c1F` has a Cmax of 5.7 µM (male rat; plasma; oral; 2 mg/kg).
The Cmax of `O=C1CC[C@H](N2Cc3cc(N4CCN(CC5CCN(c6ccc([C@@H]7c8ccc(O)cc8CC[C@@H]7c7ccccc7)cc6)CC5)CC4)ccc3C2=O)C(=O)N1` is reported as 1040 ng/mL (male Sprague-Dawley rat; plasma; oral; 20 mg/kg; fed).
The Cmax of `O=c1cc(-c2ccc(O)c(O)c2)oc2cc(O)cc(O)c12` is reported as 40.1 ng/mL (male Sprague-Dawley rat; plasma; oral; 30 mg/kg).
With `CC1(CN)CCN(c2cnc3c(Sc4ccncc4Cl)n[nH]c3n2)CC1` the Cmax was 142 ng/mL (male Sprague-Dawley rat; plasma; oral; 10 mg/kg).
For `N#C[C@@]12C[C@@H]1[C@@H](n1cnc3c(N[C@@H](C4CCC4)C4CC4)nc(I)nc31)[C@H](O)[C@@H]2O`, the Cmax was 6.73 ng/mL (male Wistar rat; plasma; oral; 1 mg/kg).
The Cmax of `O=C1c2ccncc2C(=O)c2c1[nH]c1ccccc21` is reported as 3.25 µM (rat; plasma; intravenous; 1 mg/kg; single dose).
For `CC(=Nc1ccc(N=Cc2cnccn2)cc1)N(C)C`, the Cmax was 397 ng/mL (male Sprague-Dawley rat; plasma; oral; 200 mg/kg).
With `Nc1ccc(/C=C/C(=O)NCc2cc3cc(-c4ccc(C(=O)N5CCC(F)(F)CC5)cc4)cc(-c4ccc(F)cc4)c3o2)cn1` the Cmax was 5990 ng/mL (rat; plasma; oral; 3 mg/kg).
The Cmax of `O=C(C=Cc1ccccc1)Nc1cc(-c2ccnc(N3CCC(O)CC3)c2)ccn1` is reported as 324 ng/mL (female Sprague-Dawley rat; plasma; intravenous; 5 mg/kg).
`C[C@H]1[C@@H](O)O[C@@H]2O[C@@]3(C)CC[C@H]4[C@H](C)CC[C@@H]1[C@@]24OO3` has a Cmax of 227 ng/mL (Sprague-Dawley rat; plasma; oral; 10 mg/kg).
